Screens as filed in PubChem BioAssay.
SENP8 block-1 = blocks human SENP8 cleavage of Nedd8 substrate. Q96LD8. recombinant SENP8, Nedd8 substrate fluorescence. inhibition, % at 20 µM. 360,000 tested, 0.64% active; in the data active = inhibition mostly above about 40%, no sharp cut-off; inactive = mostly below about 27%
SENP8 block-2 = blocks the human protease SENP8; purified SENP8, Z-RLRGG-aminoluciferin cleavage, luminescence; AID 2540; 330,000 tested, 1.2% active; Q96LD8; inhibition, % at 10 µM; in the data active = inhibition above about 50%
SENP1 FRET inh = SENP1 (human) catalytic domain inhibition. Q9P0U3. recombinant SENP1 catalytic domain, CyPet-SUMO1-YPet FRET cleavage. inhibition, % at 10 µM. 360,000 tested, 0.21% active;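 active = inhibition at least 30% at 10 µM, raw YFP signal under a set limit, fluorescence ratio 0.5 to 1.5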
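System: Recombinant human SENP1 catalytic domain, His6-tagged | Incubation: Enzyme reaction for 50 min at room temperature, dark | Medium: Tris pH 8 with BME, BSA, NP40 and catalase | Also added: 25 nM SUMO1 FRET substrate | Compound: 10 µM single point, 0.5% DMSO | Measured by: FRET fluorescence in CFP and YFP emission channels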
SENP7 inh = blocks the human protease SENP7; Q9BQF6; recombinant SENP7, Z-RLRGG-aminoluciferin luminescence, 40 min; inhibition, % at 5 µM; 330,000 tested, 1.5% active; AID 434973;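 active = inhibition above about 50% at the single test dose, limit read from the data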
Platelet DG rel = modulates dense granule release in human platelets. AID 1663. human platelet-rich plasma, SFLLRN dense granule ATP release, luminescence. 300,000 tested, 0.22% active. inhibition, %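 (compounds screened at 7.5 µM in platelet-rich plasma)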;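 active = mean replicate score, as percent of positive control, at or above 50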
SENP6 inh = blocks the human protease SENP6; Q9GZR1; Recombinant SENP6 catalytic domain, aminoluciferin luminescence; inhibition, % at 10 µM; 330,000 tested, 1.8% active;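 active = inhibition above about 50% at the single tested dose, limit read from the data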
Target sequence (Q9GZR1 628-1112 limits assumed): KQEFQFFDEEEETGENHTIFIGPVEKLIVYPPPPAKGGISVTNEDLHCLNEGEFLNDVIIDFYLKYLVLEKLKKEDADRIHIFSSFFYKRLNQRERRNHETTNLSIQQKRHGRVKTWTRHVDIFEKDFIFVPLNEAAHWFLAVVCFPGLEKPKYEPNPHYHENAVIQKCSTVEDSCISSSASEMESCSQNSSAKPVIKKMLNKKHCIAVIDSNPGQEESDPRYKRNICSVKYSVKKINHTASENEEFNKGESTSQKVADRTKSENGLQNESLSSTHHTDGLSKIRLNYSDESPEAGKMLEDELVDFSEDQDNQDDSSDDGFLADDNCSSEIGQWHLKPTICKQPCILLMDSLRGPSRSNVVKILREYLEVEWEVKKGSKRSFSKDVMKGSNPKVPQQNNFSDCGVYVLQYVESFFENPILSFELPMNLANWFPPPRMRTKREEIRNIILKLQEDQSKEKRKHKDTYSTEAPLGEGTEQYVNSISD
SENP8 confirm = confirmation of human SENP8 protease inhibitors | shares compounds with SENP7 inh | Recombinant SENP8, Z-RLRGG-aminoluciferin luminescence, 60 min | inhibition, % at 12.5 µM | 6,200 tested, 40% active | AID 488912;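 active = mean inhibition across replicates above about 50%, limit read from the data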
SENP6 confirm = confirmation of human SENP6 protease inhibitors. 6,200 tested, 58% active. recombinant SENP6, Z-RLRGG-aminoluciferin luminescence. inhibition, % at 12.5 µM. shares compounds with SENP7 inh
SENP7 confirm = confirmation of human SENP7 protease inhibitors; shares compounds with SENP7 inh; recombinant SENP7, Z-RLRGG-aminoluciferin luminescence, 40 min; inhibition, % at 12.5 µM; 6,200 tested, 69% active; AID 488917
Casp3 select = caspase-3 inhibition (SENP selectivity assay); shares compounds with SENP7 inh; purified caspase-3, Z-DEVD-aminoluciferin luminescence, 60 min; inhibition, % at 12.5 µM; 6,200 tested, 60% active; AID 488918;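 active = mean inhibition above about 50%, limit read from the data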
SENP luc ctr = luminescence interference (SENP counter-screen). AID 488919. shares compounds with SENP7 inh. Pre-incubated SENP8/Z-RLRGG-aminoluciferin, luciferase luminescence interference. 6,200 tested, 39% active. inhibition, % at 12.5 µM;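 active = mean inhibition above about 50% when retested at one dose, limit read from the data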
Large screens that a line does not name were inactive (follow-up assays come after a bar, where shown). Hits are enriched below; roughly 2.6% of the tested compounds scored in any of these assays.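 The calls were made as follows, unless noted: active = mean inhibition above about 50% in the one-dose retest (limit read from the data); inactive = the rest.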

COc1ccc(OC)c(NC(=O)c2ccc3c(c2)C(=O)N(CC2CCCO2)C3=O)c1 (stereo not given)	none
C(=N\Nc1ccccc1)/c1nc2ccccc2s1	SENP8 block-2 58.5, SENP7 inh 75.4 | SENP8 confirm inactive | SENP6 confirm inactive | SENP7 confirm 82.1 | Casp3 select inactive | SENP luc ctr inactive
Nc1ccc2oc(-c3ccccc3Cl)nc2c1	SENP8 block-2 67.9, SENP7 inh 76.5, SENP6 inh 90.6 | SENP8 confirm 89.7 | SENP6 confirm 89.6 | SENP7 confirm 98.7 | Casp3 select 87.3 | SENP luc ctr 79.7
O=S1(=O)CC/C(=N/Nc2ccccn2)c2cc(F)ccc21	SENP7 inh 63 | SENP8 confirm inactive | SENP6 confirm inactive | SENP7 confirm inactive | Casp3 select inactive | SENP luc ctr inactive
COCCN1C(=O)Cc2c1nc(N)c1c(N)nc(N3CCN(c4ccc(F)cc4)CC3)c(C#N)c21	none
N#Cc1c(C(F)(F)F)cc(-c2ccc(Cl)cc2)[nH]c1=O	SENP8 block-2 69, SENP6 inh 51 | SENP8 confirm inactive | SENP6 confirm inactive | SENP7 confirm inactive | Casp3 select inactive | SENP luc ctr inactive
CN(C)c1ccc(/C=N/N2C(=O)c3ccccc3C2=O)cc1	SENP8 block-2 72.4, SENP7 inh 90.9 | SENP8 confirm inactive | SENP6 confirm 71.2 | SENP7 confirm 60.6 | Casp3 select 50.8 | SENP luc ctr inactive
Cc1cc2ncc(-c3ncc(C(F)(F)F)cc3Cl)cn2n1	SENP7 inh 59.5 | SENP8 confirm inactive | SENP6 confirm inactive | SENP7 confirm 76.6 | Casp3 select 78.9 | SENP luc ctr inactive
COc1ccc2oc(C(=O)Nc3ccccn3)c(C)c2c1	SENP8 block-2 77.4, SENP7 inh 92.1, SENP6 inh 86.9 | SENP8 confirm 84.7 | SENP6 confirm 84.8 | SENP7 confirm 97.8 | Casp3 select 88.0 | SENP luc ctr 87.9
CC(N=Cc1cc([N+](=O)[O-])ccc1O)c1ccccc1 (stereo not given)	none
CC(=O)N1CCN(C2=Nc3cccc4cccc2c34)CC1	SENP8 block-2 67, SENP6 inh 81 | SENP8 confirm inactive | SENP6 confirm inactive | SENP7 confirm inactive | Casp3 select inactive | SENP luc ctr inactive
C=C(C)Cn1c(CN(C)Cc2ccccc2)nc2c1c(=O)n(C)c(=O)n2C	none
COc1ccc(NC(=O)C[C@H]2C(=O)N(Cc3ccccc3)C[C@@H]2C)cc1	none (no result: SENP8 block-2, SENP7 inh, Platelet DG rel, SENP6 inh)
CCOc1ccc(Nc2cc3n(c(=O)n2)CCc2cc(OC)c(OC)cc2-3)cc1	none
CC(=O)c1ccc(NC(=O)CC2Nc3cccc4cccc(c34)NC2=O)cc1 (stereo not given)	SENP8 block-2 50, SENP7 inh 56, SENP6 inh 89 | SENP8 confirm inactive | SENP6 confirm inactive | SENP7 confirm inactive | Casp3 select inactive | SENP luc ctr inactive
COC(=O)c1ccc(-c2nc3cc(N)ccc3o2)cc1	SENP8 block-2 68.9, SENP7 inh 72.9, SENP6 inh 85.0 | SENP8 confirm inactive | SENP6 confirm inactive | SENP7 confirm 74.0 | Casp3 select 54.5 | SENP luc ctr inactive
Cc1cc(C)cc(-c2nc(-c3ccncc3)no2)c1	SENP8 block-2 66, SENP7 inh 61, SENP6 inh 74 | SENP8 confirm inactive | SENP6 confirm inactive | SENP7 confirm inactive | Casp3 select 50 | SENP luc ctr inactive
